From ChEMBL document CHEMBL3734675, “Synthesis, antimycobacterial and antibacterial activity of fluoroquinolone derivatives containing an 3-alkoxyimino-4-(cyclopropylanimo)methylpyrrolidine moiety” (2015)
≈ marks a conversion by molar mass, not a printed value.

Experiments:
Format in all cases: functional
Staphylococcus aureus [1] = assay: Antibacterial activity against Staphylococcus aureus CMCC 26003 after 18 to 24 hrs by two-fold serial dilution method
Method in brief: (§1)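 Twofold serial dilution in agar media against Gram-positive and Gram-negative strains. Plates incubated at 35 °C for 18–24 h. MIC read as the lowest compound concentration giving complete inhibition of bacterial growth.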

Klebsiella pneumoniae [2] = assay: Antibacterial activity against Klebsiella pneumoniae 14-2 after 18 to 24 hrs by two-fold serial dilution method; method in brief: as §1
[3] = test system: Staphylococcus epidermidis; assay: Antibacterial activity against methicillin-resistant Staphylococcus epidermidis 14-37 after 18 to 24 hrs by two-fold serial dilution method
Method in brief: (§2)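 Agar media, standard twofold serial dilution. MIC is the lowest concentration giving complete inhibition of bacterial growth after incubation at 35 °C for 18–24 h. Ciprofloxacin and levofloxacin were run as comparators.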

[4] = test system: Mycobacterium tuberculosis; assay: Antimycobacterial activity against Mycobacterium tuberculosis H37Rv ATCC 27294 incubated for 7 days by microplate Alamar Blue assay; settings: H37Rv ATCC 27294, 168 h
Method in brief: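 Fluorescence read-out. MIC is the lowest concentration that reduces fluorescence by at least 90% relative to the mean of replicate bacterium-only controls. Isoniazid and rifampicin were included as reference drugs.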

[5] = test system: Staphylococcus epidermidis; assay: Antibacterial activity against methicillin-resistant Staphylococcus epidermidis 14-21 after 18 to 24 hrs by two-fold serial dilution method; method in brief: as §2
Staphylococcus aureus [6] = assay: Antibacterial activity against methicillin-sensitive Staphylococcus aureus 14-1 after 18 to 24 hrs by two-fold serial dilution method; method in brief: as §1
Enterococcus faecalis [7] = assay: Antibacterial activity against Enterococcus faecalis 14-2 after 18 to 24 hrs by two-fold serial dilution method; method in brief: as §1
Staphylococcus aureus [8] = assay: Antibacterial activity against methicillin-sensitive Staphylococcus aureus 14-4 after 18 to 24 hrs by two-fold serial dilution method; method in brief: as §1
Staphylococcus aureus [9] = assay: Antibacterial activity against methicillin-resistant Staphylococcus aureus 14-4 after 18 to 24 hrs by two-fold serial dilution method; method in brief: as §2
Klebsiella pneumoniae [10] = assay: Antibacterial activity against Klebsiella pneumoniae 14-3 after 18 to 24 hrs by two-fold serial dilution method; method in brief: as §1
Klebsiella pneumoniae [11] = assay: Antibacterial activity against extended-spectrum beta-lactamase producing Klebsiella pneumoniae 14-18 after 18 to 24 hrs by two-fold serial dilution method; method in brief: as §1
Klebsiella pneumoniae [12] = assay: Antibacterial activity against Klebsiella pneumoniae 14-1 after 18 to 24 hrs by two-fold serial dilution method; method in brief: as §1
Escherichia coli [13] = assay: Antibacterial activity against Escherichia coli 14-1 after 18 to 24 hrs by two-fold serial dilution method; method in brief: as §1
Staphylococcus aureus [14] = assay: Antibacterial activity against methicillin-resistant Staphylococcus aureus 14-5 after 18 to 24 hrs by two-fold serial dilution method; method in brief: as §2
Pseudomonas aeruginosa [15] = assay: Antibacterial activity against Pseudomonas aeruginosa 14-16 after 18 to 24 hrs by two-fold serial dilution method; method in brief: as §1
Klebsiella pneumoniae [16] = assay: Antibacterial activity against Klebsiella pneumoniae 14-4 after 18 to 24 hrs by two-fold serial dilution method; method in brief: as §1
Enterococcus faecium [17] = assay: Antibacterial activity against Enterococcus faecium 14-2 after 18 to 24 hrs by two-fold serial dilution method; method in brief: as §1
Streptococcus pneumoniae = assay: Antibacterial activity against methicillin-resistant Streptococcus pneumoniae ATCC 19615 after 18 to 24 hrs by two-fold serial dilution method; method in brief: as §2
Pseudomonas aeruginosa [18] = assay: Antibacterial activity against Pseudomonas aeruginosa 14-14 after 18 to 24 hrs by two-fold serial dilution method; method in brief: as §1
Enterococcus faecium [19] = assay: Antibacterial activity against Enterococcus faecium 14-6 after 18 to 24 hrs by two-fold serial dilution method; method in brief: as §1
Escherichia coli [20] = assay: Antibacterial activity against Escherichia coli 14-2 after 18 to 24 hrs by two-fold serial dilution method; method in brief: as §1
Enterococcus faecium [21] = assay: Antibacterial activity against Enterococcus faecium 14-5 after 18 to 24 hrs by two-fold serial dilution method; method in brief: as §1
[22] = test system: Staphylococcus epidermidis; assay: Antibacterial activity against methicillin-sensitive Staphylococcus epidermidis 14-2 after 18 to 24 hrs by two-fold serial dilution method; method in brief: as §1
Staphylococcus aureus [23] = assay: Antibacterial activity against methicillin-sensitive Staphylococcus aureus 14-3 after 18 to 24 hrs by two-fold serial dilution method; method in brief: as §1
Enterococcus faecalis [24] = assay: Antibacterial activity against Enterococcus faecalis 14-1 after 18 to 24 hrs by two-fold serial dilution method; method in brief: as §1
Escherichia coli [25] = assay: Antibacterial activity against Escherichia coli ATCC 25922 after 18 to 24 hrs by two-fold serial dilution method; method in brief: as §1
[26] = test system: Staphylococcus epidermidis; assay: Antibacterial activity against methicillin-resistant Staphylococcus epidermidis 14-39 after 18 to 24 hrs by two-fold serial dilution method; method in brief: as §2
Pseudomonas aeruginosa [27] = assay: Antibacterial activity against Pseudomonas aeruginosa 14-9 after 18 to 24 hrs by two-fold serial dilution method; method in brief: as §1
Escherichia coli [28] = assay: Antibacterial activity against extended-spectrum beta-lactamase producing Escherichia coli 14-1 after 18 to 24 hrs by two-fold serial dilution method; method in brief: as §1
Klebsiella pneumoniae [29] = assay: Antibacterial activity against extended-spectrum beta-lactamase producing Klebsiella pneumoniae 14-19 after 18 to 24 hrs by two-fold serial dilution method; method in brief: as §1
Escherichia coli [30] = assay: Antibacterial activity against extended-spectrum beta-lactamase producing Escherichia coli 14-2 after 18 to 24 hrs by two-fold serial dilution method; method in brief: as §1
Pseudomonas aeruginosa [31] = assay: Antibacterial activity against Pseudomonas aeruginosa 14-15 after 18 to 24 hrs by two-fold serial dilution method; method in brief: as §1
Klebsiella pneumoniae [32] = assay: Antibacterial activity against extended-spectrum beta-lactamase producing Klebsiella pneumoniae 14-17 after 18 to 24 hrs by two-fold serial dilution method; method in brief: as §1
[33] = test system: Staphylococcus epidermidis; assay: Antibacterial activity against methicillin-resistant Staphylococcus epidermidis 14-22 after 18 to 24 hrs by two-fold serial dilution method; method in brief: as §2
Pseudomonas aeruginosa [34] = assay: Antibacterial activity against Pseudomonas aeruginosa ATCC 27853 after 18 to 24 hrs by two-fold serial dilution method; method in brief: as §1

Structure (SMILES)	MIC (Staphylococcus aureus [1]) [ng/mL]	MIC (Klebsiella pneumoniae [2]) [µg/mL]	MIC [3] [µg/mL]	MIC90 [4] [µg/mL]	MIC [5] [µg/mL]	MIC (Staphylococcus aureus [6]) [µg/mL]	MIC (Enterococcus faecalis [7]) [µg/mL]	MIC (Staphylococcus aureus [8]) [µg/mL]	MIC (Staphylococcus aureus [9]) [µg/mL]	MIC (Klebsiella pneumoniae [10]) [µg/mL]	MIC (Klebsiella pneumoniae [11]) [µg/mL]	MIC (Klebsiella pneumoniae [12]) [µg/mL]	MIC (Escherichia coli [13]) [µg/mL]	MIC (Staphylococcus aureus [14]) [µg/mL]	MIC (Pseudomonas aeruginosa [15]) [µg/mL]	MIC (Klebsiella pneumoniae [16]) [µg/mL]	MIC (Enterococcus faecium [17]) [µg/mL]	MIC (Streptococcus pneumoniae) [µg/mL]	MIC (Pseudomonas aeruginosa [18]) [µg/mL]	MIC (Enterococcus faecium [19]) [µg/mL]	further results
CO/N=C1/CN(c2nc3c(cc2F)c(=O)c(C(=O)O)cn3[C@@H]2C[C@@H]2F)CC1CNC1CC1 (stereo not given in full)	< 8	64 (≈ 143 µM)	64 (≈ 143 µM)	1.25 (≈ 2.79 µM)	32 (≈ 71.5 µM)	8 (≈ 17.9 µM)	0.5 (≈ 1.12 µM)	16 (≈ 35.8 µM)	> 128	> 128	32 (≈ 71.5 µM)	64 (≈ 143 µM)	> 128	8 (≈ 17.9 µM)	32 (≈ 71.5 µM)	> 128	16 (≈ 35.8 µM)	4 (≈ 8.94 µM)	32 (≈ 71.5 µM)	64 (≈ 143 µM)	MIC (Escherichia coli [20]): > 128 µg/mL; MIC (Enterococcus faecium [21]): 32 µg/mL (≈ 71.5 µM); MIC [22]: > 128 µg/mL; MIC (Staphylococcus aureus [23]): 8 µg/mL (≈ 17.9 µM); MIC (Enterococcus faecalis [24]): 128 µg/mL (≈ 286 µM); MIC (Escherichia coli [25]): 4 µg/mL (≈ 8.94 µM); MIC [26]: 32 µg/mL (≈ 71.5 µM); MIC (Pseudomonas aeruginosa [27]): 8 µg/mL (≈ 17.9 µM); MIC (Escherichia coli [28]): 16 µg/mL (≈ 35.8 µM); MIC (Klebsiella pneumoniae [29]): 64 µg/mL (≈ 143 µM); MIC (Escherichia coli [30]): > 128 µg/mL; MIC (Pseudomonas aeruginosa [31]): 64 µg/mL (≈ 143 µM); MIC (Klebsiella pneumoniae [32]): 32 µg/mL (≈ 71.5 µM); MIC [33]: 16 µg/mL (≈ 35.8 µM); MIC (Pseudomonas aeruginosa [34]): 8 µg/mL (≈ 17.9 µM)
O=C(O)c1cn([C@@H]2C[C@@H]2F)c2nc(N3C/C(=N/OCc4ccccc4)C(CNC4CC4)C3)c(F)cc2c1=O (stereo not given in full)	< 8	64 (≈ 122 µM)	16 (≈ 30.6 µM)	2.1 (≈ 4.01 µM)	16 (≈ 30.6 µM)	4 (≈ 7.64 µM)	1 (≈ 1.91 µM)	16 (≈ 30.6 µM)	32 (≈ 61.1 µM)	128 (≈ 244 µM)	64 (≈ 122 µM)	128 (≈ 244 µM)	> 128	8 (≈ 15.3 µM)	64 (≈ 122 µM)	> 128	8 (≈ 15.3 µM)	1 (≈ 1.91 µM)	64 (≈ 122 µM)	32 (≈ 61.1 µM)	MIC (Escherichia coli [20]): > 128 µg/mL; MIC (Enterococcus faecium [21]): 16 µg/mL (≈ 30.6 µM); MIC [22]: 32 µg/mL (≈ 61.1 µM); MIC (Staphylococcus aureus [23]): 4 µg/mL (≈ 7.64 µM); MIC (Enterococcus faecalis [24]): 64 µg/mL (≈ 122 µM); MIC (Escherichia coli [25]): 0.25 µg/mL (≈ 0.478 µM); MIC [26]: 64 µg/mL (≈ 122 µM); MIC (Pseudomonas aeruginosa [27]): 8 µg/mL (≈ 15.3 µM); MIC (Escherichia coli [28]): 16 µg/mL (≈ 30.6 µM); MIC (Klebsiella pneumoniae [29]): 128 µg/mL (≈ 244 µM); MIC (Escherichia coli [30]): > 128 µg/mL; MIC (Pseudomonas aeruginosa [31]): 64 µg/mL (≈ 122 µM); MIC (Klebsiella pneumoniae [32]): 64 µg/mL (≈ 122 µM); MIC [33]: 8 µg/mL (≈ 15.3 µM); MIC (Pseudomonas aeruginosa [34]): 32 µg/mL (≈ 61.1 µM)
